This note sets out measurements from ChEMBL document CHEMBL1124735, “Dehydrogenase binding by tiazofurin anabolites” (J Med Chem, 1990).

Experiment [1] deals with T1, Alcohol dehydrogenase (Equus caballus, UniProt P00327+P00328). The experiment is described as follows: Dissociation constant from Alcohol dehydrogenase. The experiment is classed as protein assay.
The target in experiment [2] is Glutamate dehydrogenase 1, mitochondrial (Bos taurus, UniProt P00366). The experiment is described as follows: In vitro inhibitory activity against bovine liver glutamate dehydrogenase (GDH).
Experiment [3] concerns the target L-lactate dehydrogenase B chain (Sus scrofa, UniProt P00336). Kind of experiment: In vitro inhibitory activity against pig heart lactate dehydrogenase (LDH). An outline of the steps: (§1)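 Pig heart enzymes (cytoplasmic MDH or LDH, from ammonium sulfate suspension) assayed in 0.05 M Tris HCl pH 9.0, with NAD as substrate; rates from NADH appearance by A340 (ε 6.22 mM⁻¹cm⁻¹) or fluorescence calibrated against NADH standards. Run at least in duplicate; kinetic constants from Lineweaver-Burk plots by linear regression.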

Experiment [4] addresses T2, Malate dehydrogenase, cytoplasmic (Sus scrofa, UniProt P11708).
T2 sequence (P11708 whole entry): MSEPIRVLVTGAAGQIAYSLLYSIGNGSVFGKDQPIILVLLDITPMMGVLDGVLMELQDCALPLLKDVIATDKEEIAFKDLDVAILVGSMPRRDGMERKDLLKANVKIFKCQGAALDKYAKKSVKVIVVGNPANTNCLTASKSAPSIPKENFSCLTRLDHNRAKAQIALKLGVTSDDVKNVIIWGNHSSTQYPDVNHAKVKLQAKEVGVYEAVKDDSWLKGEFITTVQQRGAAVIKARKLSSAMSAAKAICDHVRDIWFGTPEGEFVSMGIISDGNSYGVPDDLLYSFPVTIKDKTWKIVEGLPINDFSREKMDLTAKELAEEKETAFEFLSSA
Kind of experiment: In vitro inhibitory activity against pig heart cytoplasmic malate dehydrogenase (MDH). An outline of the steps:
as §1

Experiment [5] concerns the target T1, Alcohol dehydrogenase. The experiment is described as follows: In vitro inhibitory activity against horse liver Alcohol dehydrogenase (ADH).
Experiment [6] addresses T1, Alcohol dehydrogenase. Kind of experiment: In vitro inhibitory activity against horse liver Alcohol dehydrogenase.

Sequence of Glutamate dehydrogenase 1, mitochondrial (P00366 whole entry): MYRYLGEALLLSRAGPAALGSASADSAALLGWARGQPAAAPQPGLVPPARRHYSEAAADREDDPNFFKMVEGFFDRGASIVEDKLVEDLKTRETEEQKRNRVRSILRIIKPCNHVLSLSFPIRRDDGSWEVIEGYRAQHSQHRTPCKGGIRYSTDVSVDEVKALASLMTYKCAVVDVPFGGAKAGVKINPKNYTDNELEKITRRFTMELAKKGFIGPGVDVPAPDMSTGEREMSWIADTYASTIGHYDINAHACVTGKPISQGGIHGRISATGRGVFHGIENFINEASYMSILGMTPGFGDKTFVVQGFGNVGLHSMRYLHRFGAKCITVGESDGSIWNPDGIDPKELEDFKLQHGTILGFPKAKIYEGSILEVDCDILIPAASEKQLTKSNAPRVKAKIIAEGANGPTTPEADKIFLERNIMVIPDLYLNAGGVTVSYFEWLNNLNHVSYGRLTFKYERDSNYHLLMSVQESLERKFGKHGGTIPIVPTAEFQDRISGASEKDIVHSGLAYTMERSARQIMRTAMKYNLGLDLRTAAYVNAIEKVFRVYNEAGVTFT
Sequence of L-lactate dehydrogenase B chain (P00336 whole entry): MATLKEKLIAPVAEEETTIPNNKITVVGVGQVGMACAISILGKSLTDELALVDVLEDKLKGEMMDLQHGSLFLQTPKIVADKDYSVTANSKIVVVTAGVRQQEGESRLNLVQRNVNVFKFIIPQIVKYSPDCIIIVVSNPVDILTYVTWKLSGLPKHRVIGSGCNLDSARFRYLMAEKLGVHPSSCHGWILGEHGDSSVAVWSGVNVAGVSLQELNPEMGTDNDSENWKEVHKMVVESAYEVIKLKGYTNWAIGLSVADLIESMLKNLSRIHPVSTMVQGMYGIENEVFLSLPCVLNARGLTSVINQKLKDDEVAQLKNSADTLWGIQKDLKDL

Take `NC(=O)c1csc([C@H]2O[C@@H](COP(=O)(O)OP(=O)(O)OC[C@H]3O[C@@H](n4cnc5c(N)ncnc54)[C@H](O)[C@@H]3O)[C@H](O)[C@@H]2O)n1`: the equilibrium dissociation constant (Kd) (as a rule, the equilibrium constant for the complex coming apart) on Alcohol dehydrogenase [1] worked out at 27 µM. In addition, the Ki (usually the dissociation constant of the complex between target and ligand, obtained from inhibition or displacement) is 4.5 µM in experiment [2], 25.2 µM in experiment [3], 36.3 µM in experiment [4] and 26.5 µM at Alcohol dehydrogenase [5].
Consider `NC(=O)c1csc([C@@H]2O[C@H](COP(=O)(O)O)[C@@H](O)[C@H]2O)n1`, for which the Ki in experiment [2] is 65.2 µM; on Alcohol dehydrogenase [6], 105 µM.
For `NC(=O)c1ccc[n+]([C@@H]2O[C@H](COP(=O)([O-])O)[C@@H](O)[C@H]2O)c1` [BETANMN], in that order: above 10000 µM and above 10000 µM.
For `NC(=O)c1csc([C@@H]2O[C@H](CO)[C@@H](O)[C@H]2O)n1` [TIAZOFURIN], the inhibition constant Ki (in experiment [2]; at Alcohol dehydrogenase [6]) was above 10000 µM throughout.
